# Results collected from several papers.
# Target: Glycogen synthase kinase-3 beta (GSK3B, Homo sapiens, UniProt P49841)
test,setting,measurement,value,SMILES
"cell-free assay, competition with immobilised ligand",1 µM,remaining binding,100%,C[C@H](c1ccc(F)cc1)N(Cc1cccc(C(=O)O)c1)C(=O)c1cnc2ccccc2c1
"enzyme activity, inhibitor, ADP detection",100 µM,inhibition,50.5%,Oc1cc2c(cc1O)C1c3ccc(O)c(O)c3OCC1(O)C2 (stereo not drawn)
"enzyme activity, inhibitor, radiometric",1 µM,remaining activity,91%,CC(C)(C)c1nc2c(s1)c1nc(N)ncc1c1ccc(NS(=O)(=O)c3c(F)cccc3F)c(F)c12
"enzyme activity, inhibitor, radiometric",10 µM,remaining activity,52%,COc1cc(Nc2cnc(C#N)c(O[C@H](C)CN(C)C)n2)ncc1-c1cnn(C)c1
cell-free assay,0.5 µM,remaining signal,97.8%,COc1ccc(COc2ccc(Cc3cnc(N)nc3N)cc2OC)cc1
"enzyme activity, inhibitor, ADP detection",100 µM,inhibition,45.4%,Cc1cnc(C(=O)NCCc2ccc(S(=O)(=O)NC(=O)NC3CCCCC3)cc2)cn1
"cell-free assay, competition with immobilised ligand",1 µM,remaining binding,100%,CS(=O)(=O)NCC[C@H](NC(=O)c1cncc2c1cnn2-c1ccc(F)cc1)c1ccnc(S(C)(=O)=O)c1
"enzyme activity, inhibitor, ADP detection",100 µM,inhibition,26.1%,O=c1cccc(C=Cc2ccc3c(c2)OCO3)o1
"enzyme activity, inhibitor",5 µM,remaining activity,95.7%,O=C(Nc1cnn(-c2csc(C(=O)NC3COC3)c2)c1)Nc1c(F)cccc1Cl
"cell-free assay, competition with immobilised ligand",1 µM,remaining binding,100%,CN1CCN(c2cnc3c(C4CCN(C(=O)c5ccc(OC(F)(F)F)cc5N)CC4)ncnc3c2)CC1
"enzyme activity, inhibitor",23.5 nM,remaining activity,92%,Cc1ccc(C(=O)Nc2ccc(CN3CCN(C)CC3)c(C(F)(F)F)c2)cc1C#Cc1cnc2cccnn12
"enzyme activity, inhibitor",0.5 µM,remaining activity,93.1%,CCN(CC)CCNC(=O)c1c(C)[nH]c(/C=C2\C(=O)Nc3ccc(Cl)cc32)c1C
cell-free assay,10 µM,remaining signal,26%,Cc1ccc(NC(=O)c2ccc(C)c(C(F)(F)F)c2)cc1C#Cc1nn(C2CCC(O)CC2)c2ncnc(N)c12 (stereo not drawn)
"enzyme activity, inhibitor",0.5 µM,remaining activity,99.7%,Nc1[nH]nc2nc3ccccc3nc12
"enzyme activity, inhibitor",10 µM,remaining activity,67%,CCCOc1ccc(OC)c(F)c1C(=O)c1ccc(C(=O)N[C@@H]2CNC[C@H]2NC(=O)c2ccc3[nH]ncc3c2)cc1
"enzyme activity, inhibitor",0.1 µM,activity vs control,85%,Cc1cc(NC(=O)c2cccc3cc(-c4cccc5[nH]nc(N)c45)ccc23)ccc1F
"enzyme activity, inhibitor, radiometric",1 µM,remaining activity,7%,Cc1cnc(NC2CCOCC2)nc1-n1cnc(C(=O)NC(CN)c2cc(F)cc(Cl)c2)c1 (stereo not drawn)
"enzyme activity, inhibitor",0.5 µM,activity vs control,86.8%,O=C1c2ccccc2-c2n[nH]c3cccc1c23
"cell-free assay, competition with immobilised ligand",1 µM,remaining binding,85%,CS(=O)(=O)c1cc(C2(NC(=O)c3cncc4c3cnn4-c3ccc(F)cc3)CC2)ccn1
"enzyme activity, inhibitor",10 µM,remaining activity,93%,CCN(CC)c1ccc(C2=NNC(=O)CC2C)cc1[N+](=O)[O-] (stereo not drawn)
cell-free assay,0.5 µM,remaining signal,48.1%,Nc1cccc(-c2cc3c(Oc4cccc(O)c4)ncnc3[nH]2)c1
"enzyme activity, inhibitor, ADP detection",100 µM,inhibition,29%,COc1cc(-c2coc3cc(O)c(OC)c(O)c3c2=O)cc(O)c1OC
"cell-free assay, competition with immobilised ligand",1 µM,remaining binding,96%,CCC(=O)N[C@@H]1CC[C@H](C(=O)N(C)c2ccc(-c3nc4ccccc4o3)cc2)C1
"enzyme activity, inhibitor, ADP detection",100 µM,inhibition,12.9%,CN1CCOC(c2ccccc2)c2ccccc2C1 (stereo not drawn)
"enzyme activity, inhibitor",10 µM,remaining activity,79%,FC(F)c1nc2ccccc2n1-c1nc(N2CCOCC2)nc(N2CCOCC2)n1
"enzyme activity, inhibitor, ADP detection",100 µM,inhibition,15.7%,COc1ccc([C@H]2COc3c(ccc(O)c3OC)C2)c(OC)c1O
"cell-free assay, competition with immobilised ligand",1 µM,remaining binding,88%,C[C@@H](c1cccc(C#N)c1)n1cc(Cl)cc(C(N)=O)c1=N
"enzyme activity, inhibitor, ADP detection",100 µM,inhibition,18.7%,O=C(O)c1cn(C2CC2)c2cc(N3CCNCC3)c(F)cc2c1=O
"cell-free assay, competition with immobilised ligand",1 µM,remaining binding,62.6%,COc1cccc(CNC(=O)c2nc3scc(COCc4ccc(C(=O)O)cc4)c3c(=O)[nH]2)c1
cell-free assay,0.5 µM,remaining signal,101%,CNC(=O)c1cc(Oc2ccc(NC(=O)Nc3ccc(Cl)c(C(F)(F)F)c3)cc2)ccn1
"enzyme activity, inhibitor, ADP detection",100 µM,inhibition,4.4%,OCc1ccccn1
"enzyme activity, inhibitor",1 µM,activity vs control,105%,COc1cc(/C=C/C(=O)CC(=O)/C=C/c2ccc(O)c(OC)c2)ccc1O
cell-free assay,0.5 µM,remaining signal,40.2%,COc1ccc(CNC(=O)Nc2ncc([N+](=O)[O-])s2)cc1
"cell-free assay, competition with immobilised ligand",1 µM,remaining binding,91%,C[C@@H]1CN(c2cc(-c3nn(C)c4ccc(OC5(C)CC5)cc34)ncn2)C[C@H](C)O1
cell-free assay,0.5 µM,remaining signal,27.3%,O=Nc1c(-c2c(O)[nH]c3ccccc23)[nH]c2ccccc12
"enzyme activity, inhibitor, radiometric",1 µM,activity vs control,88%,FC(F)(F)Oc1cccc(-c2cnc3ccc(-c4ccncc4)nn23)c1
